This is a sample that favours compounds with a hit; in the whole collection about 4.4% have one here.
HIF act – HIF pathway transcriptional activation | activation, % at 7.5 µM (by protocol) | 300,000 compounds, 0.32% hits | U2OS HRE-luciferase reporter, luminescence; normalized: DMSO 0%, desferrioxamine 100%;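 active = mean activation of at least 10% of the iron chelator positive control signal, with at least half of replicates also reaching 10%; inconclusive = mean and replicate majority disagree about reaching 10%; inactive = mean and most replicates under 10%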
HSF1 activator – increases HSF-1 driven luciferase reporter signal; activation, % at 9 µM; 300,000 compounds, 1.7% hits; NIH3T3-HGL HSF-1 luciferase reporter, MG132, 8 h; 100% = twice DMSO control signal; AID 504408;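 active = mean replicate activation of at least 50% with a set share of replicates each reaching 50%; inconclusive = only one of those two conditions met; inactive = mean below 50% and too few replicates reaching it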;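 also: 0% = median of the neutral control wells and 100% = twice that signal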
HSF1 inh – HSF1 inhibition | NIH3T3-HGL HSE-luciferase, MG132-induced, luminescence 8 h; hits give low values | activity change, negative = inhibition, % at 7.5 µM (by protocol) | 300,000 compounds, 0.77% hits | AID 2098;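 active = more than half of replicate wells show activity change below -50%, luminescence cut by over half; inconclusive = some wells, but at most half, below -50%; inactive = no replicate well below -50%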;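 also: luciferase reports HSF-1 transcriptional activity via heat shock element; 0% = median of DMSO wells and -100% = zero luminescence signal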
T cruzi repl – blocks replication of Trypanosoma cruzi | T. cruzi beta-gal in NIH3T3, luminescence, 90 h | inhibition, % (test concentration not listed) | 300,000 compounds, 1.4% hits | AID 1885;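 active = mean inhibition across valid replicates above about 55%, limit read from the data; inconclusive = mean below that limit but half or more replicates reach it; inactive = mean below it, under half of replicates reach it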;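 also: signal also drops with host cell toxicity which is not excluded here; 0% = plate median of DMSO wells and 100% = zero luminescence signal; higher percent means less beta-gal luminescence so fewer parasites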
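Read-out: Parasite load inhibition, % | Test system: Mouse NIH/3T3 fibroblasts infected with β-gal-expressing T. cruzi Tulahuen C4 | Amount: 5,000 cells/well | Medium: DMEM, 2% fetal bovine serum | Signal: GalScreen β-gal luminescence, detergent lysis, 60 min | Timing: 3 h attach, ≥90 h co-culture | Also added: Tulahuen C4 trypomastigotes, 5000/well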
Calb FLC – affects C. albicans growth with fluconazole | 300,000 compounds, 0.57% hits | growth inhibition, % (no concentration beside the values) | C. albicans CaCi-2 (fluconazole-resistant clinical isolate) + fluconazole, Alamar Blue growth, 48 h | AID 1979;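 active = growth inhibition above about 58% in most replicates, limit read from the data, passing the limit was not always enough; inconclusive = exactly half the replicates above a set limit; inactive = most replicates below a set limit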;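 also: all wells also contain fluconazole at 8 µg/ml as a sub-toxic cotreatment; 0% = median of DMSO wells and 100% = median of geldanamycin control wells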
* = called active by the depositor; ? = inconclusive; / = no result given.

SMILES | HIF act | HSF1 activator | HSF1 inh | T cruzi repl | Calb FLC
COc1ccc2c(c1)c(C(=O)CNc1nc(C)cs1)c(C)n2C | 0 | 61* | 25 | 21 | -1
CCN(CC)c1ccc(CNc2nc3ccccc3n2CCN2CCCCC2)cc1 | 0 | / | / | 60* | -27
COc1ccccc1CNC(=O)CCc1nnc2ccc(NCCCN3CCCC3=O)nn12 | 0 | -11 | -11 | -1 | 2
O=c1c2ccc([N+](=O)[O-])cc2ncn1CCOc1ccccc1 | 0 | 45 | 20 | 66* | 44
Cc1ccc(Nc2nc(N/N=C\c3ccc4c(c3)OCO4)nc(N3CCOCC3)n2)cc1 | -1 | 2 | -7 | 58* | 52
O=S(=O)([O-])CCC[n+]1c(/C=C\Nc2ccccc2)oc2ccc(-c3ccccc3)cc21 | 0 | -3 | -1 | -5 | 6
CN1CCN(c2oc(COc3ccc(-c4ccccc4)cc3)nc2C#N)CC1 | 0 | 2 | 9 | 77* | 14
Cc1ccc2[nH]c3c(c2c1)CCCC3NC(=O)CCl (stereo not drawn) | -1 | 5 | 0 | -46 | -1
CC1Cc2ccccc2N1C(=O)c1cccnc1 (stereo not drawn) | 0 | -7 | -6 | -9 | 4
COc1cc(C(=O)N=c2sccn2C)c([N+](=O)[O-])cc1OC | 1 | 6 | -4 | 12 | -2
CCc1ccccc1NS(=O)(=O)c1cc2c3c(c1)CCN3C(=O)CC2 | 1 | 62* | 21 | 10 | 2
CCc1c(C(=O)Nc2cc(C(=O)OC)ccc2C)csc1C | 0 | 6 | -2 | 12 | 29
Cc1ccc(S(=O)(=O)/N=C(/c2ccccc2)N2CCOCC2)c(C)c1 | 0 | -1 | -4 | -3 | 81*
COc1ccc(NC(=O)C(=O)Nc2cccc3ccccc23)c(OC)c1 | 1 | 4 | 8 | -7 | 0
Nc1nc(-c2ccccc2)c(N=Nc2ccccc2Cl)s1 | -1 | 16 | 8 | 31 | 101*
CC1CC(C)CN(S(=O)(=O)c2ccc(C(=O)Nc3nnc(C4CC4)o3)cc2)C1 (stereo not drawn) | 0 | 12 | -13 | 37 | 3
O=C(/C=C/c1cccc([N+](=O)[O-])c1)c1ccc([N+](=O)[O-])o1 | 1 | 54* | 32 | 56* | 2
Brc1ccc(C2NCCS2)cc1 (stereo not drawn) | / | / | / | / | 12
CC(=O)Nc1ccc(NC(=O)CCC(=O)OCC(=O)c2ccc(F)cc2)cc1 | ? | -5 | -1 | -10 | 3
COc1cc2nc(N(CCCN(C)C)C(=O)c3ccc(S(=O)(=O)N4CCc5ccccc54)cc3)sc2cc1OC | 0 | -13 | -6 | 55* | -7
CCOc1cccc2sc(Nc3nc4ccc(NC(C)=O)cc4s3)nc12 | 1 | 18 | 26 | 57* | 25
CC(O)Cn1c(N2CCCC2)nc2c1c(=O)[nH]c(=O)n2C (stereo not drawn) | 0 | -3 | -3 | 0 | 0
COC(=O)c1sccc1Oc1c(Cl)cccc1[N+](=O)[O-] | -1 | -4 | -6 | -7 | 9
CN(C)CCCNCCNC(=O)/C=N\O | 0 | 6 | -6 | -3 | -4
Cc1cc(OCc2nc(-c3cccs3)no2)cc(C)c1Cl | 0 | 17 | 18 | -2 | 5
SMILES | HIF act | HSF1 activator | HSF1 inh | T cruzi repl | Calb FLC
CCCC(C)NC(=O)CN1C(=O)NC2(CCc3ccccc32)C1=O (stereo not drawn) | 40* | 15 | 0 | -8 | -2
N#C/C(=C\c1ccc(Cl)cc1)c1nc2ccccc2o1 | 1 | 75* | 62 | -22 | -8
Clc1ccc(SCCCCN2CCOCC2)cc1 | 0 | -14 | 3 | 15 | -2
COc1ccccc1C(O)(C(=O)N(NC(C)=O)c1ccccc1)c1ccccc1OC | -1 | -71 | -63* | -5 | -4
O=C(Nc1ncc(S(=O)(=O)c2ccc([N+](=O)[O-])cc2)s1)c1cccnc1 | 0 | 22 | -2 | 10 | 1
Cc1ccc(CN2CCN(C(=O)c3ccncc3)CC2)cc1 | 0 | 8 | -5 | 6 | -3
CCOC(=O)Cc1csc(NC(=O)NC2(C(F)(F)F)Oc3cc(Cl)c(Cl)cc3O2)n1 | 1 | -66 | -57* | -6 | 2
O=C(Nc1cccc(NC(=O)c2ccc(-c3ccc(Br)cc3)o2)c1)c1ccccc1 | 0 | 19 | -2 | 13 | 9
CC(C)CC(=O)Nc1nnc(S(=O)(=O)N2c3ccccc3CC2C)s1 (stereo not drawn) | 0 | 2 | -1 | -6 | 11
O=c1c2cc(Cl)ccc2nc(-c2ccc(Cl)c(Cl)c2)n1O | 0 | -12 | -9 | 43 | 101*
Cc1ccc(C)c(Cn2c(O)c(N=NC(=S)Nc3ccccc3F)c3ccccc32)c1 | 0 | -28 | -22 | 67* | -2
CC1=C/C(=N\NC(=S)NCc2ccccc2)CC1 | 2 | 12 | -1 | 69* | 0
O=C(O)c1cc(S(=O)(=O)Nc2ccc3c(c2)OCCO3)c(Cl)cc1Cl | -2 | -71 | -69* | -4 | 1
C#CC[N+](C)(C)CCCCCCCCCC | 0 | -16 | -10 | 28 | -25
O=C(COC(=O)/C=C/c1ccc(C(F)(F)F)cc1)NC1CC1 | 0 | -58 | -56* | -5 | -4
COc1ccc(C(C(=O)NC2CCCC2)N(C(=O)c2snc(-c3ccc(F)cc3)c2N)c2ccc(OC)cc2)cc1 (stereo not drawn) | 0 | 11 | 6 | 60* | -9
CN(C)CCn1nnc2c(=O)oc3ccccc3c21 | 0 | 10 | 6 | -26 | /
COc1ccc2nc(N(CCN(C)C)C(=O)/C=C/c3cccs3)sc2c1 | / | / | / | 51 | -9
Nc1ccc(-c2nc3ccccc3[nH]2)cc1 | / | 29 | 24 | 1 | 4
NC1=NC2(CCCC2)n2c(nc3ccccc32)N1 | 0 | 10 | -1 | -14 | -3
CCOC(=O)c1cccc(NC(=O)C2CCCN(c3nnc(N4CCCC4=O)s3)C2)c1 (stereo not drawn) | 0 | 3 | 3 | 14 | -5
CN(C)CCCOC(=O)COc1ccc(C(C)(C)C)cc1 | 1 | -8 | -5 | -18 | -2
O=C(Oc1cccc2cccnc12)c1cccc([N+](=O)[O-])c1 | 0 | 21 | 10 | -14 | -3
O=C(Cn1nnc(-c2ccccc2F)n1)NCc1ccco1 | 0 | 16 | 3 | -11 | 8
CCOC(=O)N1CCC(NC(=O)CC2C(=O)NCCN2Cc2cccc(F)c2F)CC1 (stereo not drawn) | -1 | -5 | -5 | -6 | -2
